Reference: ChEMBL document CHEMBL1137372, “Structural investigation of the 7-chloro-3-hydroxy-1H-quinazoline-2,4-dione scaffold to obtain AMPA and kainate receptor selective antagonists. Synthesis, pharmacological, and molecular modeling studies” (J Med Chem, 2006)
pIC50, pKi: −log10 of the molar value.

Assays:
[1] = biological target: Glutamate receptor ionotropic, AMPA (Rattus norvegicus, UniProt P19490+P19491+P19492+P19493); experiment: Displacement of [3H]AMPA from AMPA receptor in rat cortical synaptic membrane; format: cell membranes
[2] = biological target: Glutamate NMDA receptor (Rattus norvegicus) (UniProt P35439+Q00959+Q00960+Q00961+Q62645+Q8VHN2+Q9R1M7); experiment: Displacement of [3H]glycine from Gly/NMDA receptor in rat cortical synaptic membrane at 100 uM; format: cell membranes
[3] = Displacement of [3H]KA from high affinity KA receptor in rat cortical membrane; format: cell membranes
Summary of the method: (§1)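 High- and low-affinity [3H]kainate binding to rat cortical membranes. Compounds were made up as a 1 mM stock in 50% DMSO and diluted in buffer. IC50s came from three or four displacement curves using four to six concentrations in triplicate, fitted with ALLFIT. Ki values are mean ± SEM of three or four determinations in triplicate.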

Rattus norvegicus [4] = species on record: Rattus norvegicus; experiment: Displacement of [3H]KA from high affinity KA receptor in rat cortical membrane at 100 uM; format: cell membranes
Summary of the method: (§2)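 Rat cortical membranes were used for the high-affinity and low-affinity [3H]kainate binding assays, following earlier published methods. Test compound was made as a 1 mM stock in 50% DMSO and diluted in buffer. The value is percent inhibition of specific binding at 100 µM.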

Glutamate NMDA receptor = experiment: Displacement of [3H]glycine from Gly/NMDA receptor in rat cortical synaptic membrane; format: cell membranes
[5] = biological target: Glutamate receptor ionotropic, AMPA (Mus musculus, UniProt P23818+P23819+Q9Z2W8+Q9Z2W9); experiment: Antagonist activity against AMPA receptor assessed as inhibition of SAMPA-induced depolarization of mouse cortex
[6] = Antagonist activity against NMDA receptor assessed as inhibition of NMDA-induced depolarization in mouse cortex; format: functional, tissue-based
Summary of the method: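 Mouse cortical wedge preparation. Depolarization was evoked with 5 µM NMDA. The IC50 is the concentration giving 50% inhibition of the depolarization, as mean ± SEM of three separate determinations.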

[7] = Displacement of [3H]KA from low affinity KA receptor in rat cortical membrane; format: cell membranes; summary of the method: as §1
[8] = biological target: Glutamate receptor ionotropic, AMPA (Rattus norvegicus) (UniProt P19491+P19492+P19493+P19490); experiment: Displacement of [3H]AMPA from AMPA receptor in rat cortical synaptic membrane at 100 uM; format: cell membranes
Mus musculus [9] = experiment: Antinociceptive activity in mouse at 0.1 mg/kg, po measured as number of acetic acid-induced writhes by abdominal constriction assay; format: functional, Abdomen
Mus musculus [10] = experiment: Activity against mouse motor coordination measured as number of falls from the rod in 30 sec by rotarod test at 50 mg/kg, po after 45 mins; format: functional
Summary of the method: (§3)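 Mice on a 3-cm rod rotating at 16 rpm, up to five at once. Drug dispersed in 1% sodium CMC and given po in 10 mL kg^-1 30 min before testing. Falls from the rod in 30 s were counted before treatment and at 30, 45 and 60 min after. Each value is the mean of eight mice.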

Mus musculus [11] = experiment: Antinociceptive activity in mouse at 1 mg/kg, po measured as number of acetic acid-induced writhes by abdominal constriction assay; format: functional, Abdomen
Mus musculus [12] = experiment: Activity against mouse motor coordination measured as number of falls from the rod in 30 sec by rotarod test at 20 mg/kg, po after 45 mins; format: functional; summary of the method: as §3
Mus musculus [13] = experiment: Activity against mouse motor coordination measured as number of falls from the rod in 30 sec by rotarod test at 50 mg/kg, po after 60 mins; format: functional; summary of the method: as §3
Mus musculus [14] = experiment: Activity against mouse motor coordination measured as number of falls from the rod in 30 sec by rotarod test at 20 mg/kg, po after 60 mins; format: functional; summary of the method: as §3
Mus musculus [15] = experiment: Activity against mouse motor coordination measured as number of falls from the rod in 30 sec by rotarod test at 50 mg/kg, po after 30 mins; format: functional; summary of the method: as §3
Mus musculus [16] = experiment: Activity against mouse motor coordination measured as number of falls from the rod in 30 sec by rotarod test at 20 mg/kg, po after 30 mins; format: functional; summary of the method: as §3
Mus musculus [17] = experiment: Antinociceptive activity in mouse at 10 mg/kg, po measured as number of acetic acid-induced writhes by abdominal constriction assay; format: functional, Abdomen
Rattus norvegicus [18] = species on record: Rattus norvegicus; experiment: Displacement of [3H]KA from low affinity KA receptor in rat cortical membrane at 100 uM; format: cell membranes; summary of the method: as §2
Mus musculus [19] = experiment: Antinociceptive activity in mouse at 5 mg/kg, po measured as number of acetic acid-induced writhes by abdominal constriction assay; format: functional, Abdomen

Row | Compound | pKi [1] | inhibition [2] | pIC50 [3] | inhibition (Rattus norvegicus [4]) | pKi (Glutamate NMDA receptor) | inhibition [8] | other results
1 | CN1CCc2c(-c3ccc(S(=O)(=O)N(C)C)cc3)cc3c(c2C1)NC(=O)/C3=N\OC(CCO)C(=O)O (configuration not stated) | 7.37 | – | 4.09 | – | < 4.52 | – | –
2 | O=c1ccn(-c2cc3c(=O)n(O)c(=O)[nH]c3cc2Cl)cc1 | 6.30 | – | 5.39 | – | 4.60 | – | pIC50 [5]: 5.46; pIC50 [6]: < 4.10
3 | COC(=O)c1cccc(C(=O)Nc2cc3c(=O)n(O)c(=O)[nH]c3cc2Cl)c1 | – | 32% | – | 20% | – | 35% | –
4 | O=C(O)c1ccc(C(=O)Nc2cc3c(=O)n(O)c(=O)[nH]c3cc2Cl)cc1 | – | 40% | 4.89 | – | – | 29% | inhibition (Rattus norvegicus [18]): 0%
5 | O=C1OCCC1On1c(=O)[nH]c2cc(Cl)ccc2c1=O (racemic) | – | 37% | – | 11% | – | 26% | –
6 | O=C(O)Cc1ccccc1Nc1c(Cl)cccc1Cl [DICLOFENAC] | – | – | – | – | – | – | Activity (Mus musculus [19]): 18.2
7 | O=C(O)CCC(=O)Nc1cc2c(=O)n(O)c(=O)[nH]c2cc1Cl | 5.08 | 8% | 5.27 | – | – | – | –
8 | O=c1[nH]c2cc(Cl)c(-n3cccc3)cc2c(=O)n1O | 4.78 | – | 5.09 | – | 6.00 | – | –
9 | O=c1[nH]c2cc(Cl)c(-n3cnnc3)cc2c(=O)n1O | – | 47% | 5.15 | – | – | – | pIC50 [5]: 5.34; pIC50 [6]: 4.08
10 | CCOC(=O)COn1c(=O)[nH]c2cc(Cl)ccc2c1=O | – | 0% | – | 5% | – | 9% | –
11 | COC(=O)c1ccc(C(=O)Nc2cc3c(=O)n(O)c(=O)[nH]c3cc2Cl)cc1 | – | 10% | – | 28% | – | 43% | –

More lines, main results first:

Row | pKi [1] | inhibition [2] | pIC50 [3] | inhibition (Rattus norvegicus [4]) | pKi (Glutamate NMDA receptor) | inhibition [8] | Compound | other results
12 | 4.35 | 33% | 4.28 | – | – | – | O=C(Nc1cc2c(=O)n(O)c(=O)[nH]c2cc1Cl)c1ccccc1 | –
13 | 4.44 | – | – | 44% | 4.06 | – | O=C1CCC(=O)N1c1cc2c(=O)n(O)c(=O)[nH]c2cc1Cl | –
14 | – | – | 3.85 | – | 6.62 | – | O=c1[nH]c2cc(Cl)ccc2c(=O)n1O | –
15 | 3.93 | 20% | 4.34 | – | – | – | N[C@@H](Cn1ccc(=O)n(Cc2ccccc2C(=O)O)c1=O)C(=O)O | pIC50 [7]: 4.82
16 | – | 27% | – | 32% | – | 33% | O=C(NCc1ccccc1)Nc1cc2c(=O)n(O)c(=O)[nH]c2cc1Cl | –
17 | 4.78 | 40% | 6.21 | – | – | – | O=C(O)c1ccccc1C(=O)Nc1cc2c(=O)n(O)c(=O)[nH]c2cc1Cl | Activity (Mus musculus [9]): 34.7; Activity (Mus musculus [10]): 3.7; Activity (Mus musculus [11]): 26.1; Activity (Mus musculus [12]): 2.6; Activity (Mus musculus [13]): 3.2; Activity (Mus musculus [14]): 1.7; pIC50 [7]: 5.80; Activity (Mus musculus [15]): 4.8; Activity (Mus musculus [16]): 3.3; Activity (Mus musculus [17]): 24.5
18 | 5.38 | – | 5.21 | – | 4.64 | – | O=Cc1ccn(-c2cc3c(=O)n(O)c(=O)[nH]c3cc2Cl)c1 | –
19 | 4.00 | – | – | 5% | 4.05 | – | O=C(O)COn1c(=O)[nH]c2cc(Cl)ccc2c1=O | –
20 | 4.22 | 32% | 4.00 | – | – | – | O=C(O)c1cccc(C(=O)Nc2cc3c(=O)n(O)c(=O)[nH]c3cc2Cl)c1 | inhibition (Rattus norvegicus [18]): 0%
21 | 5.21 | – | 5.00 | – | 4.38 | – | O=C1C=CCN1c1cc2c(=O)n(O)c(=O)[nH]c2cc1Cl | –
22 | 5.89 | 44% | 4.89 | – | – | – | O=C(O)c1ccn(-c2cc3c(=O)n(O)c(=O)[nH]c3cc2Cl)c1 | –
23 | – | 40% | – | 10% | – | 35% | O=C(O)C(CCO)On1c(=O)[nH]c2cc(Cl)ccc2c1=O (racemic) | –
